# Screening data: PubChem BioAssay, Broad Institute
# Most compounds without a hit are left out; they make up all but 2.8% or so of the library.
# E-selectin induc: E-selectin induction in HUVECs, primary screen, imaging, HUVEC, immunofluorescence imaging, single point. P16581. normalized: neutral wells 0, TNF-alpha wells 100. activation, % at 7.58 µM. 0.37% of 260,000 active. AID 686992, 2013;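 active means mean E-selectin-positive cell signal at least 10% of the positive control, reached in at least 60% of replicates, without over 20% cell loss; inconclusive means no rule given, readout overlaps actives, possibly toxicity-flagged; inactive means the rest, including those meeting only one limit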
# Target sequence (P16581 whole entry, looked up): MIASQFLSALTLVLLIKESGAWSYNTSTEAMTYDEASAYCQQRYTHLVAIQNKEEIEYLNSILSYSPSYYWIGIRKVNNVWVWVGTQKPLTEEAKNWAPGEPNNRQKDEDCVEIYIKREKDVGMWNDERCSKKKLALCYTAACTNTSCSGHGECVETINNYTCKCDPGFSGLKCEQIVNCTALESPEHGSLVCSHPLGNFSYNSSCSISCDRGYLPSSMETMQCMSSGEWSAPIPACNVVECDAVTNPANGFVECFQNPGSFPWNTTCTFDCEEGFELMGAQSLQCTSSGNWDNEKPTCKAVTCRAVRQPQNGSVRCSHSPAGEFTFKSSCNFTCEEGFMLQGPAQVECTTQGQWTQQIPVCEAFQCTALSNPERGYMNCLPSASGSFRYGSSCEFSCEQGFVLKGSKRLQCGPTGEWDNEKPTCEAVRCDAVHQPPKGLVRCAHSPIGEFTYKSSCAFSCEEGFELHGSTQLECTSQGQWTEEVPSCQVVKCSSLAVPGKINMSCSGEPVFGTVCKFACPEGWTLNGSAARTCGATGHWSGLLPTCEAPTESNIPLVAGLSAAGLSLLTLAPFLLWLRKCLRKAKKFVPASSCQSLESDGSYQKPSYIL
#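 Test system: HUVEC | Signal: Immunofluorescence imaging | Read-out: Percent E-selectin-positive cells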
# SIRT5 block: SIRT5 desuccinylase inhibitors, primary screen, biochemical, fluorescence imaging, single point, set 5; 1.1% of 330,000 active; AID 652115, 2013; NAD-dependent protein deacylase sirtuin-5, mitochondrial (Homo sapiens), Q9NXA8; inhibition, % at 15 µM; Purified SirT5, succinyl-peptide AMC, trypsin-coupled fluorescence; in the data active means inhibition above about 15%; inconclusive means no clear call, values can overlap the other calls
# DENV2 CPE: inhibitors of DENV2 cytopathic effect, primary screen, cell-based, plate reader, single concentration; DENV2-infected cells, cytopathic effect rescue; CPE inhibition, % at 9.99 µM; 1.7% of 350,000 active; in the data active means CPE inhibition above about 20%, passing the limit was not always enough; inconclusive means no clear call, values can overlap the other calls; tested in BHK-21 cells;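 further: 0% = median of neutral control wells and 100% = median of positive control wells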
# * marks the source's active call; other numbers are inactive results; ? = inconclusive; nt = no result shown; ! = a repeat was not active.
SMILES,E-selectin induc,SIRT5 block,DENV2 CPE
CN(CCOc1cccc2ccccc12)Cc1ccccc1,nt,-1,-5
CO[C@H]1CN(C)C(=O)c2cc(NC(=O)c3ccccc3)ccc2OC[C@@H](C)NC[C@H]1C,0,1,-6
O=S(=O)(c1cccs1)N1CCCCN2[C@H](C1)[C@H](c1ccc(Br)cc1)[C@@H]2CO,-1,4,-9
Cc1noc(C)c1S(=O)(=O)Nc1ccc2c(c1)CC(=O)N([C@@H](C)CO)C[C@H](C)[C@H](CN(C)Cc1ccc(C(=O)Nc3ccccc3N)cc1)O2,nt,-2,61*
CCn1c2ccccc2c2cc(NC(=O)c3ccccc3[N+](=O)[O-])ccc21,nt,-1,32*
Cc1ccc(CNC(=O)Nc2ccc(F)cc2)n1C,nt,1,11
O=C(CC1CC1)N1CC2(C1)[C@@H](c1ccccc1)[C@H](CO)N2Cc1ccc(F)cc1,0,-1,3
O=C(C[C@@H]1C[C@H]2c3cc(NC(=O)c4ccc5c(c4)OCO5)ccc3O[C@H]2[C@H](CO)O1)NC1CCCCC1,0,1,-4
CN(C)C(=O)c1ccc(-c2ccc([C@@H]3[C@@H](C#N)N(C(=O)C4CCCC4)[C@H]3CO)cc2)cc1,0,2,-2
O=C(C[C@@H]1CC[C@@H](NC(=O)Nc2cc(F)ccc2F)[C@@H](CO)O1)Nc1ccccc1,0,3,-3
Cc1cc(=O)oc2cc(OCC(=O)NCCCN3CCCC3=O)c(Cl)cc12,nt,3,0
C[C@@H]1CN([C@@H](C)CO)S(=O)(=O)c2ccc(C3=CCCC3)cc2O[C@@H]1CN(C)C,0,5,3
C[C@H]1CN([C@@H](C)CO)C(=O)CCCn2cc(nn2)CO[C@H]1CN(C)Cc1ccc(C(F)(F)F)cc1,0,2,-1
COc1ccc2c3c(n(C)c2c1)[C@@H](CO)N(C(=O)Nc1ccc(F)cc1)CC31CCN(C(=O)CC2CC2)CC1,0,nt,1
COc1ccc(NC(=O)COc2cccc3c2CCN(Cc2cccnc2)C3=O)cc1,0,17*,?
CNC[C@H]1Oc2ccc(NC(=O)c3ccncc3)cc2CC(=O)N([C@H](C)CO)C[C@@H]1C,0,2,64*
c1coc(-c2nnc(-c3ccco3)nn2)c1,nt,18*,8
CO[C@@H]1CN(C)C(=O)c2cc(NC(=O)c3ccc(Oc4ccccc4)cc3)ccc2OC[C@H](C)NC[C@H]1C,0,100*,0
Cc1ccc(S(=O)(=O)N[C@@H]2CC[C@H](CC(=O)NC3CCCCC3)O[C@H]2CO)cc1,0,-5,0
O=C(NC1CCCC1)C(c1ccco1)N1CCN(c2c(Cl)cncc2Cl)CC1 (stereo not drawn),2,1,24*
CCN1CCN(c2cc(C)c3cc(NC(=S)NCCN(C)C)ccc3n2)CC1,1,21*,-6
C[C@@H]1CN([C@@H](C)CO)C(=O)Cc2cc(NC(=O)Nc3ccc(C(F)(F)F)cc3)ccc2O[C@@H]1CN(C)C(=O)Nc1ccc(F)cc1,0,3,16
COCC(=O)N(C)C[C@@H]1Oc2cc(-c3ccc(F)cc3)ccc2S(=O)(=O)N([C@H](C)CO)C[C@@H]1C,0,-3,-3
CC(C)NC(=O)Nc1ccc2c(c1)CC(=O)N([C@@H](C)CO)C[C@@H](C)[C@H](CN(C)S(=O)(=O)c1ccc(F)cc1)O2,6,1,45*
COc1ccc2nc(SC(C)C(=O)NC3CCCC3)[nH]c2c1 (stereo not drawn),0,-2,64*
SMILES,E-selectin induc,SIRT5 block,DENV2 CPE
CCn1cc(C(=O)N[C@@H](C)C(=O)NCCCO)c(=O)c2cc3c(cc21)OCO3,0,0,-2
COc1ccc2c3c(n(C)c2c1)[C@H](CO)N(C)CC31CN(S(=O)(=O)c2cn(C)cn2)C1,0,nt,20
COc1ccccc1-c1ccc2c(c1)O[C@@H](CN(C)S(=O)(=O)c1ccccc1)[C@H](C)CN([C@@H](C)CO)S2(=O)=O,0,20*,-3
COc1cccc(NC(=O)N2CC(=O)N3[C@@H](CO)[C@@H](c4ccc(C#CC5CCCC5)cc4)[C@@H]3C2)c1,-1,10,-7
C[C@@H]1CCCCO[C@H](CN(C)CC2CCCCC2)[C@H](C)CN([C@@H](C)CO)C(=O)c2cc(NC(=O)Nc3ccccc3)ccc2O1,0,2,9
COc1cc2c(cc1OC)C(c1c(Cl)cccc1Cl)NC(=O)C2 (stereo not drawn),nt,26*,-2
O=C(C[C@@H]1C=C[C@H](NC(=O)Cc2ccccn2)[C@H](CO)O1)NCCCN1CCOCC1,0,7,33*
CCCCCCCCN1[C@@H](CC(=O)O)c2cc(C(F)(F)F)ccc2S1(=O)=O,0,40*,3
CCC(=O)N(C)C[C@H]1Oc2cc(C3=CCCC3)ccc2S(=O)(=O)N([C@@H](C)CO)C[C@@H]1C,71*,6,-8
CO[C@@H]1CN(C)C(=O)c2ccc(NC(C)=O)cc2OC[C@@H](C)NC[C@@H]1C,0,0,-12
CN(C)c1ccccc1-c1csc(N2CCC(C(N)=O)CC2)n1,0,0,nt
Cc1cccc(NC(=O)c2nc[nH]c2C(=O)NCCCNC(=O)c2[nH]cnc2C(=O)Nc2cccc(C)c2)c1,0,-3,45*
COc1ccc(NC(=O)N(C)C[C@H]2OCc3cnnn3CCCC(=O)N([C@@H](C)CO)C[C@H]2C)c(OC)c1,nt,-11,26*!
C[C@@H]1CCCCO[C@@H](CN(C)C(=O)Nc2ccc(C(F)(F)F)cc2)[C@@H](C)CN([C@@H](C)CO)C(=O)c2cc(NC(=O)C3CCCCC3)ccc2O1,0,4,-8
COc1cccc(CN2CC(C(=O)N3CCCCCCC3)CCC2=O)c1 (stereo not drawn),nt,0,-6
CN(C)C(=O)c1cccc(-c2ccc([C@H]3[C@@H](C#N)N(C(=O)C4CC4)[C@@H]3CO)cc2)c1,0,2,-1
COc1ccc(CNC(=O)C[C@H]2C[C@H]3c4cc(NS(C)(=O)=O)ccc4O[C@H]3[C@H](CO)O2)cc1,0,-1,-2
CSc1ccc(Cl)c(C(=O)NCCOc2cc(C)ccc2C(C)C)c1,nt,-3,1
OCCNc1nc(Nc2ccccc2C(F)(F)F)nc(N2CCCC2)n1,0,-2,-8
COc1ccccc1NC(=O)N[C@@H]1CC[C@@H](CCNS(=O)(=O)c2ccc(C)cc2)O[C@@H]1CO,1,-1,1
COCC(=O)N(C)C[C@H]1Oc2ncc(Br)cc2C(=O)N([C@H](C)CO)C[C@H]1C,0,-1,2
Cc1noc(C)c1NC(=O)N(C)C[C@H]1Oc2c(NC(=O)C3CC3)cccc2C(=O)N([C@@H](C)CO)C[C@@H]1C,-1,0,-1
COc1cccc(S(=O)(=O)N[C@@H]2C=C[C@H](CC(=O)NCc3ccccc3)O[C@@H]2CO)c1,-1,1,-6
O=C(Nc1ccc2c(c1)OCO2)N[C@@H]1CC[C@@H](CCNC(=O)C2CCOCC2)O[C@H]1CO,0,-3,1
C[C@@H]1CN([C@H](C)CO)C(=O)CCCn2cc(nn2)CO[C@H]1CN(C)S(=O)(=O)c1cccc(F)c1,2,-2,-6
Cc1cc2c(=O)n(C)c(SCC(=O)Nc3ccc(F)cc3)nc2s1,-1,1,37*
